Screening results (PubChem BioAssay)
MrgX1 antag – antagonists of human MrgX1 receptor. Q96LB2. MRGX1-HEK293 calcium flux, Fluo-4, BAM8-22 antagonism; stronger effect = lower value. B-score at 10 µM. 1.3% of 310,000 active. AID 588676;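 active means calcium-response B-score plate-corrected more than 3 library SD below zero, starting fluorescence within 5 deviations, no agonist response on first addition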;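 further: peak minus trough fluorescence over baseline after final BAM8-22 challenge near maximal dose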
Target sequence (Q96LB2 whole entry, looked up): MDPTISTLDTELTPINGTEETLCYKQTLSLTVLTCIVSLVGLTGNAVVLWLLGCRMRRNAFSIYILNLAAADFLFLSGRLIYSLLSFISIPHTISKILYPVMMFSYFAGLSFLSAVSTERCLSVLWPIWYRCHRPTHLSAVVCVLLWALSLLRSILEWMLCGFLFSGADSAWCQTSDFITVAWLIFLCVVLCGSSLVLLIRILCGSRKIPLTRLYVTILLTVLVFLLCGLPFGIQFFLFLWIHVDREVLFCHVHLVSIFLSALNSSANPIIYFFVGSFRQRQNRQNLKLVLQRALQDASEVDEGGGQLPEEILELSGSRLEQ
MrgX1 PAM – allosterically activates human MrgX1 receptor signaling; B-score at 10 µM; MrgX1-HEK293, Fluo-4 calcium flux, FDSS; stronger effect = higher value; 0.63% of 310,000 active; Q96LB2;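 active means plate-corrected calcium response at least 3 library SD above typical, normal starting fluorescence, not activating the receptor alone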;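 further: compound read alongside a low EC10 to EC30 dose of BAM8-22 agonist; peak minus trough fluorescence over baseline measured at the second addition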
RGS4 inh – human RGS4 inhibition; HEK293 M3R/RGS4 inducible, Fluo-4 calcium flux; stronger effect = higher value; triggered by carbachol at its EC20; B-score at 10 µM; 0.45% of 310,000 active; P49798;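 active means B-score, a plate-corrected calcium signal, over three deviations above library mean, with baseline fluorescence within five deviations of library mean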;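 further: RGS4 expression induced by doxycycline in cells with stable M3 receptor; B-score is computed from the integrated fluorescence ratio over baseline after carbachol; higher B-score means a larger calcium signal and so more RGS4 inhibition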
Target sequence (P49798 whole entry, looked up): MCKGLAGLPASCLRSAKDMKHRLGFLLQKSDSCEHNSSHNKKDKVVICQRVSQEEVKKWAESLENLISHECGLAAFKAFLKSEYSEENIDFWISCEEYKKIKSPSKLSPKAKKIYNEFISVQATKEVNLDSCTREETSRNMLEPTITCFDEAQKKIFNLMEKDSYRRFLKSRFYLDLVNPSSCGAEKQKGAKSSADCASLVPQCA
RGS4 pot – potentiators or activators of RGS4 | AID 463111 | HEK293 M3R/inducible RGS4, carbachol calcium flux Fluo4; stronger effect = lower value | B-score at 10 µM | 0.92% of 310,000 active;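 active means B-score of the integrated calcium signal more than 4 SD below the library mean, with starting fluorescence not abnormally high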;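 further: negative B-score means reduced calcium response which marks RGS4 activation or potentiation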
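Assay system: HEK293 FlpIn-TREx cells, stable M3R, doxycycline-inducible RGS4 / Probe or stimulus: carbachol, ECmax concentration / Times: overnight RGS4 induction, 30 min dye load 37 °C, 20 min compound RT / Signal: kinetic calcium fluorescence imaging with Fluo4-AM dye, 2 µM / Measure: Agonist-evoked peak-minus-minimum fluorescence over baseline, integrated ratio, B score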
MrgX1 agonist – human MrgX1 receptor agonism, primary screen; MrgX1-HEK293 cells, Fluo-4 calcium fluorescence, agonist mode; stronger effect = higher value; B-score at 10 µM; 0.44% of 310,000 active;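 active means calcium response B-score plate-corrected fluorescence ratio at least 3 library SD, with starting fluorescence B-score inside 5 SD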
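Material – MrgX1-expressing HEK293 cells · Input – 15,000 cells seeded per well · Dosing – compound as first of three additions · Times – overnight seeding, then 1 h dark dye loading · Measured by – kinetic Fluo-4 NW fluorescence of intracellular calcium · Read-out – B-scored fluorescence response ratio · Benchmarks – positive and negative control wells on each plate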
RGS4 inh valid – validation of RGS4 inhibitors; shares compounds with RGS4 inh; HEK293 M3R/RGS4, carbachol calcium Fluo-4 fluorescence; carbachol added at its EC20; 0 = buffer wells, 100 = carbachol control; calcium response, % at 10 µM; 65% of 1,700 active;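 active means duplicate-averaged calcium response above the buffer-only control mean plus 5 SD of those controls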;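 further: integrated fluorescence ratio F max minus min over baseline F0; higher response in RGS4-induced cells means RGS4 inhibition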
RGS4 uninduced – checks RGS4 inhibitor effects in non-induced HEK293 M3R cells; carbachol calcium Fluo-4; submaximal (EC20) carbachol stimulus; buffer wells 0%, carbachol control wells 100%; activity (percent), % at 10 µM; shares compounds with RGS4 inh; 20% of 1,900 active; call rule not given here;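 further: RGS4 induction absent so cells express M3R without RGS4; higher means more calcium signal and flags a non-specific hit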
M3R basal Ca ctr – second RGS4 inhibitor counter-screen in uninduced cells lacking carbachol; HEK293 M3R/RGS4 non-induced, Fluo-4 calcium, no carbachol; normalised: buffer wells 0%, carbachol wells 100%; 22% of 1,900 active; shares compounds with RGS4 inh; calcium response (agonist-mode artifact), % at 10 µM;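 active means duplicate-averaged calcium rise in uninduced cells above buffer wells' mean plus 5 SD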
Of the large screens only hits and unclear results are named; the others gave an inactive call (follow-up assays come after a bar, where shown). An excerpt weighted towards active compounds, which were near 3.5% of everything screened.

CC(=O)/C(=N/Nc1ccccc1)N1CCOCC1	none | RGS4 inh valid inactive | RGS4 uninduced inactive | M3R basal Ca ctr inactive
CCC(C)NC(=O)C1(C)CCC(=O)N1CCc1ccc(OC)c(OC)c1 (centres undefined)	none
O=C1N/C(=N\S(=O)(=O)c2ccccc2)S/C1=C\c1cc([N+](=O)[O-])ccc1O	none
O=c1c(C/C=C/c2ccccc2)c(O)ccn1CCc1c[nH]c2ccccc12	RGS4 inh 5.7 | RGS4 inh valid 12% | RGS4 uninduced 30% | M3R basal Ca ctr inactive
CCCC(=O)c1ccc(N2CCOCC2)c(F)c1	none
O=C(COCc1cc(-c2ccc3c(c2)OCO3)on1)N1CCCCC1	none
COc1cc2cc(C(=O)N3CCN(c4ccccc4OC)CC3)[nH]c2cc1OC	none
CCOC(=O)N1CCc2c(sc3c2c(=O)n(Cc2ccccc2)c(=O)n3Cc2ccc(C)cc2)C1	RGS4 inh 8.7 | RGS4 inh valid 38% | RGS4 uninduced 30% | M3R basal Ca ctr inactive
S=c1[nH]nc(-c2ccncc2)n1/N=C/c1cn(-c2ccccc2)nc1-c1ccc(Cl)cc1	none | RGS4 inh valid inactive | RGS4 uninduced inactive | M3R basal Ca ctr inactive
COc1ccc(N2C(=O)CC(Sc3ncn[nH]3)C2=O)c(OC)c1 (centres undefined)	RGS4 inh 12 | RGS4 inh valid 22% | RGS4 uninduced inactive | M3R basal Ca ctr inactive
CCCNC(=O)c1nnsc1S(=O)c1ccc(Cl)cc1 (centres undefined)	RGS4 inh 7.2 (no result: MrgX1 antag, MrgX1 PAM, MrgX1 agonist) | RGS4 inh valid 12% | RGS4 uninduced inactive | M3R basal Ca ctr 22%
O=C(NNC(=S)Nc1ccc(Br)cc1Cl)c1ccncc1	none
CCOC(=O)[C@@H]1[C@H]2COc3ccccc3[C@H]2N2C(=O)N(c3ccc(Cl)cc3)C(=O)[C@@]12C	RGS4 inh 6.01 | RGS4 inh valid 15.5% | RGS4 uninduced inactive | M3R basal Ca ctr inactive
Cc1ccc(C(C(=O)NC2CCCCC2)N(C(=O)c2csnn2)c2ccccc2F)o1 (centres undefined)	none
C#CCOc1ccc(/C=C2/C(=O)N(c3cccc(C(=O)O)c3)N=C2C)cc1OC	RGS4 inh 6 | RGS4 inh valid 5.0% | RGS4 uninduced inactive | M3R basal Ca ctr inactive
CCOC(=O)[C@@H]1[C@H]2COc3cc(OC)ccc3[C@@H]2N2C(=O)N(c3ccc(Cl)cc3)C(=O)[C@@]12C	none | RGS4 inh valid inactive | RGS4 uninduced inactive | M3R basal Ca ctr inactive
COc1ccccc1N(C(=O)c1snc(C(N)=O)c1N)C(C(=O)NCc1ccccc1)c1ccc(O)cc1 (centres undefined)	none (no result: MrgX1 antag, MrgX1 PAM, MrgX1 agonist)
COc1ccc(OCc2cc(C(=O)NCCN3CCCC(O)C3)no2)c(Cl)c1 (centres undefined)	none
C[C@]12C(=O)N(c3ccc(Cl)cc3)C(=O)N1[C@@H]1c3ccccc3OC[C@@H]1[C@H]2c1ccccc1	none | RGS4 inh valid inactive | RGS4 uninduced inactive | M3R basal Ca ctr inactive
CC(C)C[C@H]1CN=C(Nc2ccccc2)N1CCCCc1ccccc1	none
CCN(Cc1ccccc1)C(=O)Cn1c(=O)n(CC(=O)N2CCCCC2)c(=O)c2sccc21	none | RGS4 uninduced 43.5% | M3R basal Ca ctr inactive
CC(NC(=O)/C(C#N)=C/c1ccc([N+](=O)[O-])o1)c1ccccc1 (centres undefined)	RGS4 inh 6.2 | RGS4 inh valid 16% | RGS4 uninduced inactive | M3R basal Ca ctr 8.5%
Cc1ccc(N2C(=O)/C(=C/c3cccnc3)SC2=S)cc1	none | RGS4 uninduced inactive | M3R basal Ca ctr inactive
COc1ccc(NC(=O)/C(Cl)=C(/Cl)S(=O)(=O)Cc2ccc(C)cc2)cn1	RGS4 inh 12 (no result: MrgX1 antag, MrgX1 PAM, MrgX1 agonist) | RGS4 inh valid 24.0% | RGS4 uninduced inactive | M3R basal Ca ctr 7.5%
COCc1c(C#N)c(NCCc2ccc(F)cc2)nc(C)c1[N+](=O)[O-]	none
O=C(O)c1cccc(N2C(=O)c3ccc(Oc4ccc(Cl)cc4)cc3C2=O)c1	none
Cc1ccc(NC(=O)NCC2CCN(Cc3cccc(Cl)c3)CC2)c(Cl)c1	none
NC(=O)c1cc2ccc(O)cc2oc1=Nc1ccccc1	none (no result: MrgX1 antag, MrgX1 PAM, MrgX1 agonist) | RGS4 inh valid inactive | RGS4 uninduced inactive | M3R basal Ca ctr inactive
